Laboratory results as given in publication PMC9305226 (Clinical Pharmacology in Drug Development, 2022).

Legend:
Type in all cases: in vivo, human
[1] = tested on: healthy Japanese male subjects; experiment: Safety and tolerability of single doses; conditions: single s.c. 0.3 U/kg, healthy Japanese men; all TEAEs mild or moderate
[2] = Plasma insulin lispro pharmacokinetics after a single subcutaneous dose; conditions: for median tmax: healthy Japanese men, single s.c. 0.3 U/kg, plasma, n = 36
In short: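 Venous blood drawn into K-EDTA tubes predose, then every 15–60 min over the 10 h clamp. Samples centrifuged within 20 min; plasma held at –60 to –80°C. Analysis by LC-MS/MS specific for lispro over endogenous insulin: protein precipitation plus solid-phase extraction, bovine insulin internal standard, C18 gradient at 40°C. Calibration was 1/x2-weighted linear over 100–8000 pg/mL. Noncompartmental parameters; log-values by mixed model, ratios back-transformed.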

[3] = tested on: healthy Japanese male subjects; experiment: 10-hour euglycemic clamp; conditions: ratio of geometric means, linear mixed effects model, n = 36, 95%CI
In short: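 Randomized double-blind 2-period crossover, single s.c. 0.3 U/kg per period, 7–18 day washout. After ≥10 h overnight fast, baseline BG was the mean of readings at –30, –20, –10 and –1 min (clamp skipped if <70 mg/dL). BG measured every 1 min; 10% glucose infusion auto-adjusted to hold BG 5 mg/dL below baseline for 10 h. Body-weight-standardized GIR smoothed (LOESS, tension 0.06). Log-parameters analysed by mixed model (period, sequence, treatment fixed; subject random), back-transformed.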

[4] = ratio of geometric means, linear mixed effects model, n = 36, 90%CI

Substance: insulin lispro [Ly‐Lis‐Jp, reference compound]
- Tolerability of single doses [1]: well tolerated
- median tmax [2]: 1 h

Substance: insulin lispro [SAR‐Lis]
- Tolerability of single doses [1]: well tolerated
- median tmax [2]: 1 h
- AUCinf, Mean Ratio SAR‐Lis/Ly‐Lis‐Jp, point estimate (90%CI) [2, 4]: 1.00 (0.97‐1.02)
- AUClast, Mean Ratio SAR‐Lis/Ly‐Lis‐Jp, point estimate (90%CI) [2, 4]: 1.00 (0.97‐1.02)
- Cmax, Mean Ratio SAR‐Lis/Ly‐Lis‐Jp, point estimate (90%CI) [2, 4]: 0.99 (0.93‐1.05)
- t1/2z, Mean Ratio SAR‐Lis/Ly‐Lis‐Jp, point estimate (90%CI) [2, 4]: 1.03 (0.96‐1.11)
- GIRmax, Mean Ratio SAR‐Lis/Ly‐Lis‐Jp, point estimate (95%CI) [3]: 1.07 (1.00‐1.15)
- GIR‐AUC0‐10h, Mean Ratio SAR‐Lis/Ly‐Lis‐Jp, point estimate (95%CI) [3]: 1.07 (0.99‐1.15)
